Experimental data as given in ChEMBL document CHEMBL1799956, “Convergent synthesis and biological evaluation of 2-amino-4-(3',4',5'-trimethoxyphenyl)-5-aryl thiazoles as microtubule targeting agents” (J Med Chem, 2011).
Active and inactive are the calls of the source. No cut-off for these calls is given here.

Key:
HeLa [1] = assay: Induction of apoptosis in human HeLa cells assessed as DNA condensation at 100 uM after 24 to 48 hrs using Giemsa's staining by microscopic analysis; assay type: functional, cell-based
In short: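 HeLa treated 48 h, Giemsa stained and examined by light microscopy at 60× magnification.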

HeLa [2] = assay: Cell cycle arrest in human HeLa cells assessed as decrease of cell population at G1 phase at 1 to 100 nM after 48 hrs using propidium iodide staining by flow cytometry; assay type: functional, cell-based
HeLa [3] = assay: Induction of apoptosis in human HeLa cells assessed as increase in annexin-V positive cells after 24 hrs by annexin-V-FITC and propidium iodide staining based flow cytometry; assay type: functional, cell-based
In short: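 Biparametric flow cytometry after annexin-V immunolabelling plus propidium iodide, separating live, early apoptotic, late apoptotic and necrotic cells; HeLa incubated for 24 or 48 h.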

[4] = Inhibition of bovine brain tubulin polymerization after 20 mins by turbidimetric analysis; set-up: species or system Bos taurus
In short: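 Purified tubulin at 10 μM was used for the assembly (polymerization) inhibition assay. IC50 is the concentration inhibiting assembly.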

HeLa [5] = assay: Induction of apoptosis in human HeLa cells assessed as decrease in Bcl2 expression at […] after 48 hrs by Western blot analysis; assay type: functional, cell-based
In short: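 Treated HeLa whole-cell lysates separated by SDS-PAGE and immunoblotted for PARP cleavage, Bcl-2, Bax, pro-caspase-9 and pro-caspase-2.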

HeLa [6] = assay: Induction of apoptosis in human HeLa cells assessed activation of caspase 9 at 10 to 100 nM after 48 hrs by Western blot analysis
HeLa [7] = assay: Cell cycle arrest in human HeLa cells assessed as decrease of cell population at G1 phase at 1 to 100 nM after 24 hrs using propidium iodide staining by flow cytometry; assay type: functional, cell-based
Jurkat [8] = assay: Cell cycle arrest in human Jurkat cells assessed as increase of cell population at G2/M phase at 1 to 100 nM after 48 hrs using propidium iodide staining by flow cytometry; assay type: functional, cell-based
HeLa [9] = assay: Antiproliferative activity against human HeLa cells assessed as growth inhibition after 72 hrs by MTT assay; assay type: functional, cell-based
Jurkat [10] = assay: Induction of apoptosis in human Jurkat cells assessed as abnormal mitotic figures at 100 uM after 24 to 48 hrs using Giemsa's staining by microscopic analysis; assay type: functional, cell-based
In short: (§1)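 Giemsa staining, then light-microscope examination of cell morphology. HeLa and Jurkat cells were exposed to compound for 24 and 48 h. Magnification 60×.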

HeLa [11] = assay: Induction of cell cycle arrest at G2/M phase in human HeLa cells assessed as decrease in phosphorylated Cdc2(Y15) expression at 10 to 100 nM after 48 hrs by Western blot analysis; assay type: functional, cell-based
In short: (§2)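 Immunoblot of HeLa lysates after 24 or 48 h of compound treatment at the indicated concentrations. Probed for cyclin B1, p-Cdc2 Y15 and Cdc25c. Slower-migrating Cdc25c bands were taken as a change in phosphorylation.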

Jurkat [12] = assay: Induction of apoptosis in human Jurkat cells assessed as DNA condensation at 100 uM after 24 to 48 hrs using Giemsa's staining by microscopic analysis; assay type: functional, cell-based; in short: as §1
HeLa [13] = assay: Induction of morphological changes in human HeLa cells assessed as effect on arrangement and amount of F-actin at 10 nM after 24 hrs using phalloidintetramethylrhodamine B isothiocyanate staining by microscopy; assay type: functional, cell-based
In short: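 HeLa cells were incubated with compound for 24 h. F-actin was stained with a phalloidin–tetramethylrhodamine B isothiocyanate conjugate and nuclei were counterstained with DAPI. Cells were then examined by fluorescence microscopy.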

A549 = assay: Fold resistance, ratio of IC50 for human taxol-resistant A549-T12 cells to IC50 for human A549 cells; assay type: functional
HeLa [14] = assay: Induction of cell cycle arrest at G2/M phase in human HeLa cells assessed as increase in cyclin B1 expression after 24 to 48 hrs by Western blot analysis; assay type: functional, cell-based; in short: as §2
Jurkat [15] = assay: Cell cycle arrest in human Jurkat cells assessed as increase of cell population at G2/M phase after 24 hrs using propidium iodide staining by flow cytometry; assay type: functional, cell-based
HeLa [16] = assay: Cell cycle arrest in human HeLa cells assessed as decrease of cell population at S phase at 100 nM after 24 hrs using propidium iodide staining by flow cytometry; assay type: functional, cell-based
HL-60 = assay: Antiproliferative activity against human HL60 cells assessed as growth inhibition after 72 hrs by MTT assay; assay type: functional, cell-based; details: HL-60, 72 h
HeLa [17] = assay: Induction of cell cycle arrest at G2/M phase in human HeLa cells assessed as decrease in Cdc25C expression at 100 nM after 48 hrs by Western blot analysis; assay type: functional, cell-based; in short: as §2

With `CCOc1ccc(-c2sc(N)nc2-c2cc(OC)c(OC)c(OC)c2)cc1` the Activity (HeLa [1]) was “Active”, the Activity (HeLa [2]) was “Active” and the Activity (HeLa [3]) was “Dose-dependent effect”. The IC50 [4] was 610 nM, the Activity (HeLa [5]) was “Active” and the Activity (HeLa [6]) was “inactive”. The Activity (HeLa [7]) was “Active”, the Activity (Jurkat [8]) was “Active” and the IC50 (HeLa [9]) was 0.03 nM. The Activity (Jurkat [10]) was “Active”, the Activity (HeLa [11]) was “Active” and the Activity (Jurkat [12]) was “Active”. For the same compound, the Activity (HeLa [13]) was “Active”, the “Ratio IC50” value (A549) was 2.2 and the Activity (HeLa [14]) was “Dose-dependent effect”. For the same compound, the Activity (Jurkat [15]) was “Dose-dependent effect”, the Activity (HeLa [16]) was “Active” and the IC50 (HL-60) was 0.9 nM. The Activity (HeLa [17]) was “Active”.
